According to ChEMBL document CHEMBL1152993, “Telithromycin and quinupristin-dalfopristin induce delayed death in Plasmodium falciparum” (Antimicrob Agents Chemother, 2008):
≈ marks a conversion by molar mass, not a printed value. Calls of active or inactive are those of the source. The calls are words filed in the database; no cut-off is given here.

How the values were obtained:
Plasmodium falciparum [1] = experiment: Relative activity against Plasmodium falciparum 3D7 as IC50 ratio after 48 and 96 hrs; format: functional
Plasmodium falciparum [2] = experiment: Antiplasmodial activity after 96 hrs against Plasmodium falciparum 3D7 as Malstat LDH activity; format: functional, organism-based; conditions: for IC50: 3D7, 96 h
Summary of the method: (§1)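 Synchronized ring-stage 3D7 plated at 1% parasitemia. Drugs tested at 1 nM to 100 μM, dissolved in DMSO or water; 0.5% DMSO was the negative control. Cultures kept 48, 72, 96 or 120 h, with medium changed at day 3. Viability read by Malstat parasite lactate dehydrogenase activity. IC50 reported as mean ± SEM.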

Plasmodium falciparum [3] = experiment: Antiplasmodial activity against Plasmodium falciparum 3D7 as early schizont maturation arrest at IC50 after 48-120 hrs by giemsa stain; format: functional, organism-based
Summary of the method: (§2)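 Synchronized 3D7 cultures exposed to drug at the 96-h IC50 over three life cycles, with 0.5% DMSO as untreated control. Giemsa smears were taken at 48, 72, 96 and 120 h, and developmental stages were counted at each time point.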

Plasmodium falciparum [4] = experiment: Antiplasmodial activity after 120 hrs against Plasmodium falciparum 3D7 as Malstat LDH activity; format: functional, organism-based; conditions: for IC50: 3D7, 120 h; summary of the method: as §1
Plasmodium falciparum [5] = experiment: Antiplasmodial activity against Plasmodium falciparum 3D7 assessed as multiple-nuclei schizont arrest at IC50 after 96 hrs by transmission electron microscopy; format: functional, organism-based
Summary of the method: (§3)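 Cultures exposed to drug at the 96-h IC50 and collected after 96 h of treatment. Fixed in 1% glutaraldehyde and 4% paraformaldehyde in PBS, then processed for transmission electron microscopy to assess schizont stage and morphology. Untreated parasites served as comparison.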

Plasmodium falciparum [6] = experiment: Antiplasmodial activity after 48 hrs against Plasmodium falciparum 3D7 as Malstat LDH activity; format: functional, organism-based; conditions: for IC50: 3D7, 48 h; summary of the method: as §1
Plasmodium falciparum [7] = experiment: Antiplasmodial activity after 72 hrs against Plasmodium falciparum 3D7 as Malstat LDH activity; format: functional, organism-based; conditions: for IC50: 3D7, 72 h; summary of the method: as §1
Plasmodium falciparum [8] = experiment: Antiplasmodial activity against Plasmodium falciparum 3D7 as delayed maturation in first replication and early second cycle arrest at IC50; format: functional, organism-based; summary of the method: as §2
Plasmodium falciparum [9] = experiment: Antiplasmodial activity as ED50 against parasite growth after 96 hrs for Plasmodium falciparum 3D7; format: functional, organism-based; conditions: 3D7, 96 h; summary of the method: as §1
[10] = Cmax in human at 12 mg/kg administered as single oral dose; format: ADME, organism-based; design: dose 12 mg/kg, route oral; conditions: in vivo
Plasmodium falciparum [11] = experiment: Antiplasmodial activity against Plasmodium falciparum 3D7 as late trophozoite to early schizont arrest at IC50 after 48-120 hrs by giemsa stain; format: functional, organism-based; summary of the method: as §2
Plasmodium falciparum [12] = experiment: Antiplasmodial activity against Plasmodium falciparum 3D7 as delayed first replication cycle at IC50 after 48-120 hrs by giemsa stain; format: functional; summary of the method: as §2
Plasmodium falciparum [13] = experiment: Antiplasmodial activity against Plasmodium falciparum 3D7 as 2xnuclei schizont arrest at IC50 after 96 hrs by transmission electron microscopy; format: functional, organism-based; summary of the method: as §3
Plasmodium falciparum [14] = experiment: Antiplasmodial activity as ED50 against parasite growth after 48 hrs for Plasmodium falciparum 3D7; format: functional, organism-based; conditions: 3D7, 48 h; summary of the method: as §1

Row | Structure (SMILES) | Ratio IC50 (Plasmodium falciparum [1]) | IC50 (Plasmodium falciparum [2]) [nM] | Activity (Plasmodium falciparum [3]) | IC50 (Plasmodium falciparum [4]) [nM] | Activity (Plasmodium falciparum [5]) | IC50 (Plasmodium falciparum [6]) [µM] | IC50 (Plasmodium falciparum [7]) [nM] | Activity (Plasmodium falciparum [2]) | Activity (Plasmodium falciparum [4]) | Activity (Plasmodium falciparum [6]) | Activity (Plasmodium falciparum [7]) | Activity (Plasmodium falciparum [8]) | IC50 (Plasmodium falciparum [9]) [µg/mL] | Cmax [10] [ng/mL] | Activity (Plasmodium falciparum [11]) | Activity (Plasmodium falciparum [12]) [h] | Activity (Plasmodium falciparum [13]) | IC50 (Plasmodium falciparum [14]) [µg/mL]
1 | CC[C@H]1OC(=O)[C@H](C)[C@@H](O[C@H]2C[C@@](C)(OC)[C@@H](O)[C@H](C)O2)[C@H](C)[C@@H](O[C@@H]2O[C@H](C)C[C@H](N(C)C)[C@H]2O)[C@](C)(O)C[C@@H](C)CN(C)[C@H](C)[C@@H](O)[C@]1(C)O [AZITHROMYCIN] | 10 | 940 | Active | 410 | Active | 9.04 | 4570 |  |  |  |  |  |  |  |  |  |  | 
2 | CC(=O)NC[C@H]1CN(c2ccc(N3CCOCC3)c(F)c2)C(=O)O1 |  |  |  |  |  |  |  | inactive | inactive | inactive | inactive |  |  |  |  |  |  | 
3 | C[C@H]1c2cccc(O)c2C(=O)C2=C(O)[C@]3(O)C(=O)C(C(N)=O)=C(O)[C@@H](N(C)C)[C@@H]3[C@@H](O)[C@@H]21.O [DOXYCYCLINE] | 10 | 720 | Active | 120 | Active | 5.42 | 1490 |  |  |  |  |  |  |  |  |  |  | 
4 | CC[C@H]1OC(=O)[C@H](C)C(=O)[C@H](C)[C@@H](O[C@@H]2O[C@H](C)C[C@H](N(C)C)[C@H]2O)[C@](C)(OC)C[C@@H](C)C(=O)[C@H](C)[C@H]2N(CCCCn3cnc(-c4cccnc4)c3)C(=O)O[C@]12C [TELITHROMYCIN] |  | 280 |  | 440 |  | 8.08 | 1040 |  |  |  |  | Active | 0.23 (≈ 0.283 µM) | 1900 | Active | 5 | Active | 6.56 (≈ 8.08 µM)
